From PubChem BioAssay
esBAF inh: inhibitors of esBAF chromatin remodeling in mouse ES cells; AID 602393; Bmi1-luciferase knock-in reporter, 24 h; 100% = twice the neutral-well signal; 350,000 compounds, 2% hits; reporter increase, % at 12.5 µM; in the data active = activation above about 40%; inconclusive = no clear call, values can overlap the other calls;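 also: a rise in the Bmi1 reporter signal indicates esBAF inhibition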
Cneo AK release: causes C. neoformans cell lysis | 360,000 compounds, 0.2% hits | adenylate kinase release luminescence, 4 h; normalised: neutral wells 0, clomiphene wells 100 | lysis activity, % at 15 µM;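 active = mean lysis activity across replicates of at least 80%, whatever share of replicates individually reach that level; inactive = mean lysis activity below 80%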
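Assay system: C. neoformans cells. Amount: yeast cell density of 5 × 10^6 cells/mL. Technique: AK luminescence. Buffer or medium: YPD. Times: static 4 h at 37 °C with compound, 1 h detection. Dosing: single-point compound dose. Read-out: lysis from increased AK signal.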
Env fusion inh: inhibitors of HIV Env-mediated cell fusion; HeLa-JRFL Env/CEM21 cell fusion, luciferase; inhibition, % at 12.3 µM; 360,000 compounds, 1.1% hits;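 active = mean replicate inhibition score of at least 50 and every replicate individually at or above 50; inconclusive = only one of the two criteria met; inactive = mean below 50 and not all replicates reaching 50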
ERAP1 HTS inh: blocks human ERAP1 aminopeptidase activity. recombinant ERAP1, Leu-AMC fluorescence, 60 min. 340,000 compounds, 0.15% hits. inhibition, % at 10.7 µM;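 active = mean replicate inhibition of at least 30%, or all replicates individually reaching that 30% level; inactive = mean below 30% and not every replicate reaching it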
Wnt bcat act: Wnt/beta-catenin pathway activation. activation, % at 9.35 µM. 300,000 compounds, 1.2% hits. Wnt/beta-catenin reporter cell assay, activator, plate reader; in the data active = activation above about 30%, passing the limit was not always enough; inconclusive = no clear call, values can overlap the other calls
MITF act: MITF TRPM1 promoter activation in melanoma cells; SK-MEL-5 TRPM1-promoter luciferase, 24 h; % of positive control, neutral wells = 0; activation, % at 12.5 µM; 300,000 compounds, 0.75% hits;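 active = mean activation of at least 80% with every replicate also reaching 80%; inconclusive = mean reaches 80% but some replicate falls short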
Numbers stand for hits; - = inactive; ? = inconclusive; . = no result given; [ ] = another dose, or the depositor's remark. Hits are enriched below; roughly 3.5% of the tested compounds scored in any of these assays.

SMILES	esBAF inh	Cneo AK release	Env fusion inh	ERAP1 HTS inh	Wnt bcat act	MITF act
N/C(=N\OC(=O)COc1ccccc1)c1cccnc1	.	.	-	.	-	104
CCCCN(CCCC)Cc1ccc(C(=O)NNC(=O)Nc2ccc(Cl)cc2)o1	-	-	-	-	-	-
CC(=C/c1ccccc1)/C=N/n1c(C)n[nH]c1=S	-	-	59	-	-	-
COc1cccc(NC(=O)N2CCc3ccccc3C2)c1	50.1	-	-	-	-	-
CC1CC(C)CN(C(=O)COC(=O)c2c[nH]c3ccccc23)C1 (stereo unspecified)	-	-	.	-	-	-
O=C(c1ccccc1)N1N=C(C(F)(F)F)CC1(O)c1ccccc1O (stereo unspecified)	-	-	58	-	-	.
COc1ccc(S(=O)(=O)Nc2ccc3c(c2)C(=O)N([C@@H](C)CO)C[C@@H](C)[C@H](CN(C)Cc2ccc(C(F)(F)F)cc2)OCCCC[C@H](C)O3)cc1	-	-	?	-	.	.
C[C@@H]1CN([C@H](C)CO)C(=O)c2cc(NS(=O)(=O)c3ccccc3)ccc2O[C@@H]1CN(C)Cc1ccccc1	-	-	-	-	.	.
Cc1noc(C)c1S(=O)(=O)N(C)C[C@@H]1Oc2ccc(NS(C)(=O)=O)cc2C(=O)N([C@H](C)CO)C[C@@H]1C	-	.	.	.	.	.
Cc1noc(C)c1C(=O)OCC(=O)c1cc(C)n(Cc2ccccc2Cl)c1C	-	-	-	.	40.6	-
N#C/C(=C1\CCCN1)c1ccc2ccccc2n1	-	-	.	.	.	-
COc1ccc(/C=C(\CC(=O)O)c2nc3ccccc3s2)cc1O	-	-	-	-	-	-
Clc1nc2ccccc2cc1/C=N/Nc1nc2ccccc2[nH]1	.	.	-	-	63	-
C[C@H]1CCCCO[C@H](CN(C)S(=O)(=O)c2ccc(Cl)cc2)[C@@H](C)CN([C@@H](C)CO)C(=O)c2cc(NS(=O)(=O)c3ccc(F)cc3)ccc2O1	-	-	-	-	.	.
C[C@@H]1CN([C@H](C)CO)C(=O)c2cc(NC(=O)Cc3ccccc3)ccc2O[C@@H](C)CCCCO[C@@H]1CN(C)S(=O)(=O)c1ccccc1	-	-	-	-	.	.
CCCNC(=O)N[C@H]1CC[C@H](CCn2cc(C3CCCCC3)nn2)O[C@@H]1CO	-	-	-	-	.	.
COc1cc(/C=N/NC(=S)NC2CC3CC2C2C=CCC32)ccc1O (stereo unspecified)	48	.	-	-	-	.
O=C(NC1CCCCC1)N[C@@H]1CC[C@H](CCNS(=O)(=O)c2ccccc2)O[C@@H]1CO	-	-	-	-	.	.
CCCCc1c(-c2ccccc2OC)ncn1Cc1ccc(C)cc1	.	.	61	-	-	.
COc1ccc(-c2cc3nc(C)n(N)c(=O)c3s2)cc1	.	-	84	.	-	.
COc1ccccc1/C=N\Nc1ccccc1[N+](=O)[O-]	.	-	-	-	-	.
O=C(CCN1CCCCC1)NCC[C@@H]1CC[C@@H](NC(=O)C2CCCC2)[C@@H](CO)O1	-	-	-	-	.	.
CNC[C@H]1Oc2ccc(NS(=O)(=O)c3ccc(Cl)cc3)cc2C(=O)N([C@H](C)CO)C[C@@H]1C	-	-	.	-	.	.
COC(=O)CCC(=O)COc1ccc(OC)cc1C#N	-	-	.	.	.	114
O=C(COc1ccc(Br)cc1CO)Nc1ccccc1F	-	-	.	.	-	102
SMILES	esBAF inh	Cneo AK release	Env fusion inh	ERAP1 HTS inh	Wnt bcat act	MITF act
O=C(Nc1ccc2c(c1)Cc1cc([N+](=O)[O-])ccc1-2)C(F)(F)F	41.5	-	.	-	-	.
CCN(c1ccccc1)c1ncnc2c1cnn2-c1ccccc1	75.8	-	-	-	-	.
Cc1ccn2c(Nc3ccccc3)c(-c3ccccn3)nc2c1	-	-	66	-	-	-
CN1CCN(C(=O)C2CCN(c3ncc(C(F)(F)F)cc3Cl)CC2)CC1	-	.	-	-	-	-
O=C(N/N=C/c1ccc(OC(=O)c2ccccc2)cc1)c1cccnc1	-	-	56.7	-	-	-
CCOc1ccc(NC(=O)COc2ccccc2)c([N+](=O)[O-])c1	62	.	-	-	-	130
CN1C(=O)c2cc(NC(=O)C3CCCCC3)ccc2OC[C@@H]2O[C@@H](CC(=O)NC3CCCC3)CC[C@H]21	-	-	-	-	.	.
COc1ccccc1NC(=O)N[C@@H]1CC[C@@H](CC(=O)N[C@@H](C)c2ccccc2)O[C@H]1CO	-	-	-	-	.	.
CN(c1ncnc(N)c1[N+](=O)[O-])C1CCS(=O)(=O)C1 (stereo unspecified)	-	-	59	-	-	-
CNC[C@@H]1Oc2cc(-c3ccc(OC)cc3)ccc2S(=O)(=O)N([C@@H](C)CO)C[C@H]1C	-	.	-	.	.	.
COc1ccc([C@H]2/C=C\CN(C(=O)C3CC3)[C@@H](C)C(=O)N2Cc2ccc(F)cc2)cc1	-	-	70	-	-	-
COc1ccc(NC(=O)N(C)C[C@H]2OCCCC[C@H](C)Oc3ccc(NS(=O)(=O)c4cccs4)cc3C(=O)N([C@H](C)CO)C[C@@H]2C)cc1	-	-	-	-	.	.
C[C@@H](NC(=O)C[C@@H]1C[C@H]2c3cc(NC(=O)CC4CC4)ccc3O[C@H]2[C@@H](CO)O1)c1ccccc1	-	-	.	-	.	.
CN1c2ccc(C3=CCCCC3)cc2[C@H]2[C@H](CCN2S(=O)(=O)c2ccccc2F)[C@@H]1CO	-	-	.	-	.	.
O=C(c1ccc(F)cc1)N1CC(=O)N2[C@@H](CO)[C@@H](c3ccc(C4=CCCC4)cc3)[C@@H]2C1	.	.	.	-	.	.
O=C(C1=CC=CN2CCS(=O)(=O)N=C12)N1CCN(c2cccc(Cl)c2)CC1	-	-	.	-	-	-
Cc1noc(C)c1S(=O)(=O)Nc1ccc2c(c1)CC(=O)N([C@@H](C)CO)C[C@@H](C)[C@H](CN(C)Cc1ccc(Cl)c(Cl)c1)O2	-	-	85[16.7 µM]	-	.	.
Cc1cc(C(=O)Cn2nc(C(=O)O)c3ccccc3c2=O)c(C)n1-c1ccc(F)cc1	48	.	-	-	-	-
Cc1ccccc1OCc1nnc2c3cnn(C)c3ncn12	54	-	.	.	.	90
COCCNC(=O)c1cc2oc3ccccc3c2n1C	72.5	-	-	.	-	.
CNC(C)C#Cc1ccc2c(=O)c3cc(C)c(C)cc3oc2c1 (stereo unspecified)	69	-	-	-	-	-
CCC(C)NC(=O)C1CCCN(S(=O)(=O)c2ccc3c(c2)CC(C)N3C(=O)C2CC2)C1 (stereo unspecified)	-	-	-	-	-	-
COc1ccccc1NC(=O)c1sc2nc(C)cc(C)c2c1N	-	-	-	.	-	-
COc1ccc(NC(=O)/C(C#N)=C\c2ccc(Br)o2)cc1	.	.	-	-	-	-
COc1cc(/C=N/NC(=O)c2ccoc2C)ccc1O	.	.	-	-	-	-
CC(C)c1ccc(OCCCN2CCC(C(O)(c3ccccc3)c3ccccc3)CC2)cc1	.	.	78.8	-	-	.
O=C(NCC[C@H]1CC[C@H](NC(=O)C2CCCCC2)[C@@H](CO)O1)Nc1ccc(Cl)cc1	-	-	-	-	.	.
O=CNc1cc(-c2ccccc2Oc2ccccc2)cn2c(-c3ccc(F)cc3)cnc12	-	-	-	-	-	.
